Test results reported in ChEMBL document CHEMBL2396529, “Synthesis and anticancer mechanism investigation of dual Hsp27 and tubulin inhibitors” (J Med Chem, 2013).
Calls of active or inactive are those of the source. No cut-off for these calls is given here.

Columns and labels:
SK-BR-3 = experiment: Antiproliferative activity against human SKBR3 cells after 48 hrs by MTT assay; assay type: functional, cell-based; conditions: SK-BR-3, 48 h
Outline: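 MTT assay on SKBR-3 cells (RPMI 1640, 10% heat-inactivated FBS, 37 °C, 5% CO2), seeded 24 h before dosing, then exposed 48 h to a concentration series in DMSO (final ≤0.1%) with vehicle-matched controls. Afterwards 0.5 mg/mL MTT for 2 h, formazan dissolved in DMSO, A570 read, six replicates. IC50 from nonlinear regression.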

[1] = target: Heat shock protein beta-1 (Homo sapiens) (UniProt P04792); experiment: Inhibition of HSP27 (unknown origin) assessed as increase in DTT-induced insulin B chain aggregation at 5 uM incubated for 5 mins prior to DTT-treatment measured after 30 mins by spectrophotometric analysis relative to control
Bos taurus = organism: Bos taurus; conditions: 100 uM
[2] = target: Heat shock protein beta-1 (Homo sapiens) (UniProt P04792); experiment: Inhibition of HSP27 (unknown origin) assessed as increase in DTT-induced insulin B chain aggregation at 10 uM incubated for 5 mins prior to DTT-treatment measured after 30 mins by spectrophotometric analysis relative to control

Sequence of Heat shock protein beta-1 (Homo sapiens) (P04792 whole entry): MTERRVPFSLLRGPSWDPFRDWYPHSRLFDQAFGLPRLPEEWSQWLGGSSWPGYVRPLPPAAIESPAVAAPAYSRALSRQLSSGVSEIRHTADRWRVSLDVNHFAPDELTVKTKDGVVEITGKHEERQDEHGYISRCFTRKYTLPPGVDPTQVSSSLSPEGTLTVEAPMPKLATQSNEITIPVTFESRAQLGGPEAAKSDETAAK

| IC50 (SK-BR-3) [µM] | Compound | further results |
| --- | --- | --- |
| 0.71 | COc1ccc(OC)c(COc2cc(NC(=O)c3ccc4c(c3)OCO4)ccc2N(C)S(=O)(=O)C(F)(F)F)c1 | – |
| 28.8 | CCCCCCOc1cc(NC(=O)c2ccc3c(c2)OCO3)ccc1N(C)S(C)(=O)=O | – |
| 0.011 | COc1ccc(OC)c(COc2cc(NC(=O)c3ccc(OC)c(OC)c3)ccc2NS(C)(=O)=O)c1 | – |
| 12.7 | CCCCCCOc1cc(NC(=O)c2ccc(I)cc2)ccc1N(C)S(C)(=O)=O | – |
| 0.00752 | COc1ccc(OC)c(COc2cc(NC(=O)c3ccc4c(c3)OCO4)ccc2N(C)S(C)(=O)=O)c1 | – |
| 16.9 | COc1ccc(C(=O)Nc2ccc(N(C)S(C)(=O)=O)c(OCc3cc(C(F)(F)F)ccc3C)c2)cc1OC | – |
| 0.0134 | COc1ccc(C(=O)Nc2ccc(NS(C)(=O)=O)c(OCc3cc(OC)ccc3OC)c2)cc1 | – |

The next lines start with the compound.

| Compound | IC50 (SK-BR-3) [µM] | further results |
| --- | --- | --- |
| COc1ccc(OC)c(COc2cc(NC(=O)c3ccc(OC)c(OC)c3)ccc2N(C)S(C)(=O)=O)c1 | 0.00261 | – |
| CCCCCCOc1cc(NC(=O)c2ccc(OC)c(OC)c2)ccc1N(C)S(C)(=O)=O | 100 | – |
| COc1ccc(OC)c(COc2cc(NC(=O)c3ccc4c(c3)OCO4)ccc2NS(C)(=O)=O)c1 | 0.0353 | – |
| Cc1ccc(C)c(COc2cc(NC(=O)C3CCCCC3)ccc2N(C)S(C)(=O)=O)c1 | – | inhibition [1]: 29% |
| CCCCCCOc1cc(NC(=O)c2ccc(Br)cc2)ccc1N(C)S(C)(=O)=O | 39.9 | – |
| Cc1ccc(C)c(COc2cc(NC(=O)c3ccc(Br)cc3)ccc2N(C)S(=O)(=O)C(F)(F)F)c1 | 36.4 | – |
| Cc1ccc(C(F)(F)F)cc1COc1cc(NC(=O)c2ccc(Br)cc2)ccc1N(C)S(C)(=O)=O | 9.49 | – |
| Cc1ccc(C(F)(F)F)cc1COc1cc(NC(=O)c2ccc(I)cc2)ccc1N(C)S(C)(=O)=O | 3.5 | – |
| COc1ccc(C(=O)Nc2ccc(N(C)S(C)(=O)=O)c(OCc3cc(C(F)(F)F)ccc3C)c2)cc1 | 2.03 | – |
| CS(=O)(=O)Nc1ccc([N+](=O)[O-])cc1Oc1ccccc1 [NIMESULIDE] | 100 | inhibition (Bos taurus): 14%; inhibition [2]: inactive |
| COc1ccc(C(=O)Nc2ccc(N(C)S(C)(=O)=O)c(OCc3cc(C)ccc3C)c2)cc1 | – | inhibition [2]: 30% |
| COc1ccc(C(=O)Nc2ccc(N(C)S(C)(=O)=O)c(OCc3cc(Cl)ccc3Cl)c2)cc1 | 0.49 | – |
| Cc1ccc(C)c(COc2cc(NC(=O)c3ccc4c(c3)OCO4)ccc2N(C)S(=O)(=O)C(F)(F)F)c1 | 21.8 | – |
| COc1ccc(OC)c(COc2cc(NC(=O)c3ccc(I)cc3)ccc2NS(C)(=O)=O)c1 | 0.0118 | – |
| COc1ccc(C(=O)Nc2ccc(N(C)S(C)(=O)=O)c(OCc3cc(Cl)ccc3Cl)c2)cc1OC | 3.73 | – |
